# Compound activity: PubChem, several laboratories
# Shown are actives, neighbours in structure and some others; about 2.4% of the full set was active somewhere.
# MT1-MMP act inh: blockers of MT1-MMP proenzyme processing, primary screen, HT1080 RFP-PRO-GFP cells, GFP/RFP fluorescence; GFP/RFP ratio change, % at 20 µM; Matrix metalloproteinase-14 (Homo sapiens), P50281; GFP/RFP ratio fluorescence, overnight; percent of plate control window, DMSO zero; 360,000 compounds, 0.061% hits;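 active = GFP/RFP ratio change of at least 30% with cell ATP level not reduced by more than half and red fluorescence within 50% of control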
#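 Test system: HT1080 cells expressing an RFP-PRO-GFP fluorescent reporter construct / Compound dosing: single-point 20 µM compound, 1% DMSO / Schedule: cells overnight before dosing, compound overnight, 37 °C, 5% CO2 / Evaluation: GFP/RFP fluorescence ratio / Control set: DMSO and RFP-L50D-GFP cell wells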
# DAGLB inhibitor: DAGLB lipase inhibitors, primary screen, biochemical, fluorescence, HTS; inhibition, % at 5.17 µM; Diacylglycerol lipase-beta (Homo sapiens), Q8NCG7; HEK293T DAGLB membrane lysate, EnzChek fluorogenic substrate; 340,000 compounds, 0.059% hits; AID 504411, 2011; in the data active = inhibition above about 34%;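 note: 0% = enzyme with vehicle and 100% = wells lacking enzyme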
# Myeloid diff MLP: induction of myeloid progenitor differentiation, primary screen, cell-based, flow cytometry, MLPCN library | ER-HoxA9 myeloid progenitors, lysozyme-GFP differentiation | calls only at 10 µM | 360,000 compounds, 1% hits;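 active = normalized GFP-positive differentiation at or above the plate's own cutoff, the solvent-only control mean plus 3 SD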;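 note: cells exposed to compound for four days before flow analysis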
# NRP1-CendR mod: modulators of CendR peptide binding to NRP-1, primary screen, biochemical, fluorescence polarization, uHTS; FAM-RPARPAR peptide binding to NRP-1; inhibition, % at 25 µM; 360,000 compounds, 0.85% hits;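 active = inhibition or corrected inhibition above about 18%, plus a signal ratio from 0.5 to 1.5, limit read from the data, passing the limit was not always enough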
# MIN6 prolif: inducers of MIN6 beta-cell proliferation, primary screen, ATP luminescence, uHTS; MIN6 cells proliferation, ATPlite luminescence, 48 h; cells starved in 0.2% serum; 100% = growth in 10% serum; proliferation, % at 10 µM; 330,000 compounds, 0.29% hits;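 active = compounds whose signal lies at least 3.5 SD above the mean of all wells on their plate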;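 note: 0% = DMSO-treated cells in low-serum medium and 100% = 10% serum control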
# SENP1 inh: human SENP1 catalytic domain inhibitors, primary screen, biochemical, FRET, uHTS | 360,000 compounds, 0.21% hits | Sentrin-specific protease 1 (Homo sapiens), Q9P0U3 | recombinant SENP1 catalytic domain, CyPet-SUMO1-YPet FRET cleavage | inhibition, % at 10 µM;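 active = inhibition at least 30% at 10 µM, raw YFP signal under a set limit, fluorescence ratio 0.5 to 1.5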;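 note: 0% = enzyme with DMSO and 100% = no enzyme wells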
# Target sequence (Q9P0U3 419-644 limits assumed): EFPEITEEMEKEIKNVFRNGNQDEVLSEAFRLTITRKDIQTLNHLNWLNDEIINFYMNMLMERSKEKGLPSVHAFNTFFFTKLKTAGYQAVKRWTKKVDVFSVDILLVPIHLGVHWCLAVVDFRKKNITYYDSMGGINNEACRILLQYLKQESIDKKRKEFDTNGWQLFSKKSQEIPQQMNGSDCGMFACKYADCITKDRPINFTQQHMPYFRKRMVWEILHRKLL
#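 Controls: no-enzyme wells low, DMSO-plus-enzyme wells high control. Test system: human recombinant His6-tagged SENP1 catalytic domain enzyme. Reagent: SFCypet-SUMO1-SFYpet FRET protein substrate, 25 nM final. Doses: one dose per compound, 10 µM, 0.5% DMSO. Detection: FRET, CFP and YFP emission. Timing: 50 min reaction at room temperature.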
# * = called active by the depositor; i = inactive; . = no result shown; + = active, no number; ! = a repeat was not active.
SMILES,MT1-MMP act inh,DAGLB inhibitor,Myeloid diff MLP,NRP1-CendR mod,MIN6 prolif,SENP1 inh
N#C/C(=C(/O)CCl)c1nc2c(s1)CCc1ccccc1-2,-2,3,+,-29,0,-18
CC(Oc1ccccc1F)c1nnc(SCC(=O)NCc2ccc3c(c2)OCO3)o1 (stereo unspecified),2,1,i,1,2,-4
CCNC(=S)NNC(=O)CCc1nc2cc(Cl)ccc2n(Cc2ccccc2)c1=O,-3,-1,+,1,1,-8
COc1ccc(CN2CCC(n3nccc3NC(=O)C3CC3)CC2)cc1O,0,-2,i,23*,4,2
CSc1cccc(CN2CCN(Cc3ccccc3)C(CCO)C2)c1 (stereo unspecified),-10,4,i,24*,-1,2
Cc1ccc2nc(-c3cccs3)oc(=O)c2c1,2,-9,i,-1,-2,2
CN(Cc1cnc2nc(N)nc(N)c2n1)c1ccc(C(=O)N[C@@H](CCC(=O)O)C(=O)O)cc1,-3,0,+!,-65,-2,-124
O=C(O)c1cc(-c2ccc(Cl)cc2)n(-c2ccc(F)cc2)n1,3,4,i,18,0,1
Cc1ccc(S(=O)(=O)N(C)C)cc1NC(=O)C(C)N(C)CCOc1ccc(Cl)cc1 (stereo unspecified),-3,0,i,6,-3,3
CC1CCN(C(=O)N[C@@H](Cc2ccccc2)C(=O)O)CC1,3,1,i,20*,2,-1
CCOC(=O)C[C@H]1c2cc(C(F)(F)F)ccc2S(=O)(=O)N1C(C)C,2,-3,i,34*,0,3
O=C(Cc1ccc([N+](=O)[O-])cc1)Nc1cccc(C(=O)N2CCCCC2)c1,2,0,i,26*,-4,6
O=C1c2ccccc2NC(c2ccco2)N1/N=C/c1ccco1 (stereo unspecified),1,2,i,18*,-3,-4
COc1ccc(Cn2c3ccc(OC)cc3c3nc4ccccc4nc32)cc1,-12,-1,i,49*,-4,17
Cc1ccccc1Sc1ccc(N)cn1,-20,.,+,-186,-4,9
Nc1ncnc2c1ncn2[C@@H]1O[C@H](CNS(=O)(=O)C2CC2)[C@@H](O)[C@H]1O,-1,1,i,4,.,0
COCCNC(=O)C1Cc2cc(S(=O)(=O)N3CCCC3)ccc2N1C(C)=O (stereo unspecified),-3,2,i,24*,0,1
COc1ccc(-c2cc(C(=O)NCCc3ccc(S(N)(=O)=O)cc3)c3ccccc3n2)cc1,-2,0,i,-5,-1,-1
Cc1ccc(NC(=O)CSc2nnc(C3CC3)n2N)cc1S(=O)(=O)N1CCOCC1,2,0,i,0,-3,1
CCOC(=O)c1ccccc1NS(=O)(=O)c1ccccc1,7,-4,i,4,3,1
COc1cc(CCC(=O)OCC(=O)NCc2ccc(Cl)cc2)cc(OC)c1OC,-3,-1,i,-7,-1,1
CCC(=O)Nc1cccc(NC(=S)NC(=O)c2ccccc2)c1,7,-1,i,-5,0,2
Cn1c(CC(=O)Nc2ccc(Cl)c(Cl)c2)nnc1SCC(=O)NCc1ccccc1,5,1,i,11,4,2
